Results reported in ChEMBL document CHEMBL1133084, “Synthesis of novel 3,7-substituted-2-(3',4'-dihydroxyphenyl)flavones with improved antioxidant activity” (J Med Chem, 2000).

Tests used:
Rattus norvegicus = organism: Rattus norvegicus; assay: Inhibitory effect on the oxidative degradation of membrane lipids (lipid peroxidation assay) in microsomes of rat.; assay type: functional
In short: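 Liver microsomes from male Wistar rats (200–220 g), washed in 50 mM Tris-HCl pH 7.4 and heat-inactivated at 100 °C ≥2 min, then diluted to 1.5 mg/mL. Peroxidation started with 10 μM FeSO4; final DMSO ≤2.5%. TBA-reactive substances sampled at 0–60 min and absorbance read at 535-600 nm after heating. IC50 interpolated from % inhibition at several concentrations; mean ± SEM, n = 3-5.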

[1] = Antioxidant activity was determined using trolox equivalent antioxidant capacity assay.; assay type: functional
In short: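 ABTS (1.23 mg/mL) and ABAP (3.96 mg/mL) in 50 mM phosphate buffer pH 7.4 heated 70 °C for 20 min to generate ABTS radical. Test compound (stock in N2-purged DMSO:water 1:1; final DMSO ≤0.25%) incubated with ABTS•+ solution 5 min at 37 °C. Absorbance read at 734 nm. Trolox calibration 0–20 μM; TEAC = mM trolox equivalent to 1 mM compound.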

SMILES | IC50 (Rattus norvegicus) [nM] | Activity [1] [mM]
C[N+](C)(C)CCCCCCCCOc1c(-c2ccc(O)c(O)c2)oc2ccccc2c1=O | 1000 | 3.3
O=C(O)COc1c(-c2ccc(O)c(O)c2)oc2ccccc2c1=O | 6500 | 7.6
COc1c(-c2ccc(O)c(O)c2)oc2ccccc2c1=O | 1300 | 4.4
COc1ccc2c(=O)cc(-c3ccc(O)c(O)c3)oc2c1 | 2500 | 3.3
C[N+](C)(C)CCCOc1c(-c2ccc(O)c(O)c2)oc2cc(O)ccc2c1=O | 3800 | 5.1
O=c1cc(-c2ccc(O)c(O)c2)oc2cc(O)ccc12 | 11000 | 4.3
O=c1c(O)c(-c2ccc(O)c(O)c2)oc2ccccc12 | 1800 | 4.5
C[N+](C)(C)CCCOc1ccc2c(=O)cc(-c3ccc(O)c(O)c3)oc2c1 | 37300 | 1.9
O=c1c(O)c(-c2ccc(O)c(O)c2)oc2cc(O)ccc12 [FISETIN] | 200 | 5.6
O=c1cc(-c2ccc(O)c(O)c2)oc2cc(OCCO)ccc12 | 16400 | 4.3
C[N+](C)(C)CCCCCCOc1c(-c2ccc(O)c(O)c2)oc2ccccc2c1=O | 1400 | 4.3
C[N+](C)(C)CCCOc1c(-c2ccc(O)c(O)c2)oc2ccccc2c1=O | 1200 | 4.2
COc1c(-c2ccc(O)c(O)c2)oc2cc(O)ccc2c1=O | 1600 | 5.9
O=c1c(O)c(-c2ccc(O)c(O)c2)oc2cc(OCCO)ccc12 | 13800 | 4.9
CN(C)CCCOc1c(-c2ccc(O)c(O)c2)oc2ccccc2c1=O | 1000 | 3.4
CN(C)CCCOc1ccc2c(=O)cc(-c3ccc(O)c(O)c3)oc2c1 | 8100 | 2.9
O=c1c(OCCO)c(-c2ccc(O)c(O)c2)oc2cc(O)ccc12 | 21700 | 3.4
O=c1c(OCCO)c(-c2ccc(O)c(O)c2)oc2ccccc12 | 600 | 4.4
